Reference: ChEMBL document CHEMBL2046393, “Enantiomeric derivatives of tokinolide B: absolute configuration and biological properties” (J Nat Prod, 2012)
pIC50: −log10 of the molar value.

How the values were obtained:
Format in all cases: functional, cell-based
K562 = assay: Cytotoxicity against human K562 cells assessed as growth inhibition after 48 hrs by SRB assay; settings: K562, 48 h
Summary of the method: (§1)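 Cell lines from NCI, grown in RPMI-1640 with 10% FBS and antibiotics at 37 °C, 5% CO2. Seeding: HCT-15 10 × 10^4 cell/well, K562 5 × 10^4 cell/mL, SKLU-1 7500 cell/mL. After 24 h, compound added for 48 h. Cells fixed in cold TCA (60 min, 4 °C), stained with 0.4% SRB, dye extracted in Tris base, OD read at 515 nm. IC50 from linear regression; means ± SEM, three replicates.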

HCT-15 = assay: Cytotoxicity against human HCT15 cells assessed as growth inhibition after 48 hrs by SRB assay; settings: HCT-15, 48 h; summary of the method: as §1
SK-LU-1 = assay: Cytotoxicity against human SKLU1 cells assessed as growth inhibition after 48 hrs by SRB assay; settings: SK-LU-1, 48 h; summary of the method: as §1

Row | SMILES | pIC50 (K562) | pIC50 (HCT-15) | pIC50 (SK-LU-1)
1 | CCCC[C@]12O[C@@]34CCCC=C3C(=O)O[C@]43[C@@H](CCC)[C@@H]4C=C(C(=O)N1[C@H](C)c1ccccc1)[C@@]32CC4 | 5.24 | 5.27 | 5.39
2 | CCCC[C@@]12O[C@]34CCCC=C3C(=O)O[C@@]43[C@H](CCC)[C@H]4C=C(C(=O)N1[C@H](C)c1ccccc1)[C@]32CC4 | 4.66 | 5.07 | 5.23
3 | CCCC[C@@]12O[C@]34CCCC=C3C(=O)O[C@@]43[C@H](CCC)[C@@H]4C=C(C(=O)N1[C@@H](C)c1ccccc1)[C@]32CC4 | 4.86 | 5.12 | 5.31
4 | CCCC[C@]12O[C@@]34CCCC=C3C(=O)O[C@]43[C@@H](CCC)[C@H]4C=C(C(=O)N1[C@@H](C)c1ccccc1)[C@@]32CC4 | 5.28 | 5.28 | 5.37
5 | CCC/C=C1\OC(=O)C2=C[C@H]3CCC21[C@]1(OC(=O)C2=C1CCC=C2)[C@@H]3CCC (mixture of isomers) | 4.58 | 4.98 | 5.15
6 | CCC/C=C1\OC(=O)C2=C1CC[C@H]1[C@@H]2[C@@]2(OC(=O)C3=C2CCC=C3)[C@H]1CCC (racemic) | 4.34 | 4.35 | 4.88
7 | C=C1C(=O)O[C@@H]2C[C@@H](C)[C@@H]3C=CC(=O)[C@@]3(C)[C@@H](O)[C@H]12 [HELENALIN] | 6.55 | 6.54 | 6.68
